Drawing on ChEMBL document CHEMBL4513216, “Probing the Open Global Health Chemical Diversity Library for Multistage-Active Starting Points for Next-Generation Antimalarials” (ACS Infect Dis, 2020), this text covers cytotoxicity for 96 compounds.

This data set is described as follows: Toxicity liver stage against HepG2, at 10uM. In kind it is cell-based. The arrangement: test concentration 10 uM, cell line HepG2-A16-CD81EGFP. The note with it: human, HepG2-A16-CD81EGFP cells; read-out: INHIBITION
Put shortly:
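Uninfected HepG2-A16-CD81EGFP cells, 3 × 10^3 per well, 1536-well, plated on prespotted compound at 10 μM final, parasite-free screening media added to match infected plates; puromycin 10 μM positive, DMSO 0.5% negative; run in parallel with 48 h PbLuc assay at 37 °C, 5% CO2; viability by CellTiter-Glo luminescence, normalized to controls.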
Consider `CCCc1ccc2oc(C(=O)N3CCC(O)CC3)c(C)c2c1`, for which the cytotoxicity at 10 µM was 0.361%. With `CN(C)C(=O)c1cc2ncc(C(=O)NC3CC3)cc2n1C`, the cytotoxicity at 10 µM is -0.931%. As for `N#CCCN(CC1CCCO1)C(=O)c1ccc2nonc2c1` (stereo unspecified), the figure is 1.35%; as for `CC(C)NC(=O)c1cccc(Oc2ccc3nncn3n2)c1`, -13.3%; as for `Cn1cnc2ccc(NC(=O)CCCn3cccn3)cc2c1=O`, 4.31%.

As for `COCCc1nnc(NC(=O)CSCc2ccccc2)o1`, the cytotoxicity at 10 µM is -3.75%. As for `CCO[C@@H]1CC[C@H]2[C@H]1OCCN2S(=O)(=O)C1CC1`, the figure is 5.64%; as for `Cc1ccc(C(=O)Nc2nn[nH]n2)s1`, -0.246%; as for `CC(C)NC(=O)C1(Cc2ccccc2-c2ccccc2)CCCNC1` (stereo unspecified), 3.05%. On to `CN([C@@H]1CC[C@@H](N2CCOCC2)[C@@H]1O)S(=O)(=O)c1ccccc1`, for which the cytotoxicity at 10 µM was found to be 2.77%. Regarding `Cc1cc(C)nc(N2CCOC(c3cc(CCO)[nH]n3)C2)n1` (stereo unspecified), the cytotoxicity at 10 µM turned out to be 1.89%.

Take `Cc1c[nH]nc1C1CCCN(C(=O)Cn2cccn2)C1` (stereo unspecified): the cytotoxicity at 10 µM was -14.5%. With `CN(C)c1cc(C2CCCN(C(=O)Cn3cc(Cl)cn3)C2)ccn1` (stereo unspecified), the cytotoxicity at 10 µM is -23.2%. In the case of `CCn1ncc(CN2C[C@@H]3CCCN3C[C@H]2CCSC)c1C`, the cytotoxicity at 10 µM is -19.1%. To `COc1cccc(CC(=O)N2CCCC(c3n[nH]c4nccnc34)C2)c1` (stereo unspecified) belongs 4.62%; to `Cc1ccsc1CN(CCCN(C)C)Cc1ccccn1`, -4.11%; to `CCc1ccccc1C(=O)NS(=O)(=O)CCCC#N`, -5.83%. As for `O=C(Nc1cn[nH]c1)N1CCCCCC1c1ccncc1` (stereo unspecified), the figure is -3.4%. To `CCc1nnc2n1CCN(C(C(=O)NC1CC1)c1ccc(F)cc1)C2` (stereo unspecified) belongs 2.16%. As to `CCC(O)CN(Cc1cccc(C(=O)N(C)C)c1)c1ccccc1` (stereo unspecified), the cytotoxicity at 10 µM was determined as 0.503%. To `Cc1nn(C)c(C)c1OCC(=O)N1CCCc2c(F)ccc(F)c21` belongs 2.27%; to `O=S(=O)(NCc1ccnc(-n2ccnc2)c1)c1cncc(F)c1`, 1.28%. As to `CCc1c(C(=O)N2CC(C)OC(C)(C)C2)cnn1-c1ccccn1` (stereo unspecified), the cytotoxicity at 10 µM is -2.51%. To `Cc1nnc2n1CCN(c1nc3ccccc3o1)C2` belongs 3.51%. In the case of `CN(Cc1ccc(Cl)s1)C(=O)NCCC(=O)N1CCCCCC1`, the cytotoxicity at 10 µM is -0.691%. To `Cc1nnc(CSc2ccc(C(F)(F)F)cn2)o1` belongs -6.51%. For the compound `Cn1cc(C(=O)N2CCCC2CCc2ccccc2)cn1` (stereo unspecified), the cytotoxicity at 10 µM was 9.84%.

Turning to `CCc1noc(C)c1C(=O)NCc1cc[nH]n1`, the cytotoxicity at 10 µM was determined as 3.44%. To `CC(=O)NCCCSC1CCN(c2ccccc2F)C1=O` (stereo unspecified) belongs -2.45%; to `Cc1ccnc(C(NC(=O)c2ccc(O)nc2C)C2CC2)n1` (stereo unspecified), -5.3%. Turning to `COC(=O)CNC(=O)c1scnc1C`, the cytotoxicity at 10 µM is 7.71%. `CCNS(=O)(=O)C1CCN(C(=O)c2ccc(CC)o2)C1` (stereo unspecified): the cytotoxicity at 10 µM stood at 5.45%. In the case of `Cc1nc(C)n(CC2CCCCN2CCCS(C)(=O)=O)n1` (stereo unspecified), the cytotoxicity at 10 µM came out at 5.02%. To `CCC(O)CN1CCN(C(=O)CN(C)c2ccc(Cl)cn2)CC1` (stereo unspecified) belongs 0.684%; to `Cc1ccc(CS(=O)(=O)CC(=O)NCc2ccccc2F)cc1`, 0.515%; to `CCN1CCC(NC(=O)c2ccc(F)cc2I)CC1`, -10%. To `CC(C)C(C)(C#N)NC(=O)Cn1cc(C(N)=O)c(-c2ccccc2)n1` (stereo unspecified) belongs -8.82%; to `COc1ccccc1CNC1(CCO)CCOCC1`, 20.5%. Regarding `CC(NCC1CCN(CCO)CC1)c1ccc(OC(F)(F)F)cc1` (stereo unspecified), the cytotoxicity at 10 µM is -15.1%. For the compound `Cc1ccc(CC(=O)Nc2ccc(CS(C)(=O)=O)c(F)c2)cc1`, the cytotoxicity at 10 µM was -2.77%. Turning to `Cc1nnc2n1CCN(C(=O)CN1C(=O)CCCc3ccccc31)C2`, the cytotoxicity at 10 µM was -11.4%. As for `Cc1nnc(CN(Cc2ccccc2C(F)(F)F)C2CC2)o1`, the figure is 8.32%; as for `CN(C)C(=O)Cc1ccccc1NCc1cccc2cccnc12`, -1.81%; as for `CN(C)CCN(Cc1cccc(F)c1)C(=O)c1ccc2nccn2c1`, -0.0817%.

In the case of `O=C(CN1CCCNC1=O)Nc1ccccc1SC(F)(F)F`, the cytotoxicity at 10 µM amounted to 12.7%. As for `O=C(CSc1ccc2c(c1)OCCO2)NS(=O)(=O)C1CCCCC1`, the cytotoxicity at 10 µM is -3.69%. Take `CCc1nccn1C1CCCN(C(=O)c2ccc3[nH]cnc3c2)C1` (stereo unspecified): the cytotoxicity at 10 µM was -7.66%.

Consider `CS(=O)(=O)N1CCO[C@@H]2CN(C(=O)c3cccnc3)C[C@@H]2C1`, for which the cytotoxicity at 10 µM was determined as 7.64%. To `c1cnc(NCc2noc3c2CN(c2cnccn2)CC3)nc1` belongs 0.774%; to `Cc1cc(C(=O)NC2CCc3c(ccc(=O)n3CC(C)C)C2)no1` (stereo unspecified), 7.15%.

`c1cncc(CN2CCCC3(COCCN(c4cncnc4)C3)C2)c1` (stereo unspecified): the cytotoxicity at 10 µM is -73.3%. As for `CC1=N[C@@]2(CC[C@@H]3CN(S(=O)(=O)CC(C)C)C[C@@H]32)C(=O)N1CC1CC1`, the figure is -66.6%; as for `Cc1cc(N2CCN(C(=O)c3cnn(C(C)C)c3)CC2)cc(C)n1`, -15.2%. For the compound `CCN(CCO)C[C@@H]1CN(c2cccc(C(F)(F)F)n2)C[C@@H]1CO`, the cytotoxicity at 10 µM stood at 0.855%.

For the compound `CCOc1ccccc1CC(=O)N1C[C@H](C2CC2)[C@@H](N)C1`, the cytotoxicity at 10 µM is -2.45%. As for `CCn1nc(CC(C)C)cc1C(=O)N1CCC2(CC1)[C@H](O)C[C@@H]2O`, the figure is -7.2%; as for `O=C(c1cnc(Nc2ccccc2)nc1)N1CCC(O)(CO)CC1`, -0.756%; as for `O=C(COCc1ccccc1)N1CCN(Cc2ccccc2F)C(=O)C1`, -3.19%. To `N[C@H]1CN(C(=O)c2ccccc2OCc2ccccc2)C[C@@H]1C1CC1` belongs -3.57%. To `COCC1(C(=O)N[C@H]2CN(c3noc(C)n3)C[C@@H]2C2CC2)CCC1` belongs -135%. `COc1ccccc1OC1(C(=O)O)CCN(c2nccnc2OC)CC1`: the cytotoxicity at 10 µM is -6.25%. Consider `c1cc(-c2ccc(CN3CCC4(CCNCC4)CC3)s2)[nH]n1`, for which the cytotoxicity at 10 µM was -166%. `C=C(C)COc1ccccc1C(=O)NCCc1nncn1C`: the cytotoxicity at 10 µM was -3.06%. For `O=C(c1coc(COc2ccccc2F)n1)N1CCC[C@H]1CO`, the cytotoxicity at 10 µM was 0.835%. On to `CC(Oc1ccc2c(c1)OCO2)C(=O)N1CCC(c2ncc[nH]2)CC1` (stereo unspecified), for which the cytotoxicity at 10 µM was -2.58%. Consider `CCN1CC2(CCC1=O)CCN(CCc1nccn1C)CC2`, for which the cytotoxicity at 10 µM was 4.65%. To `Cc1cc2nc(C(C)C)cc(NCc3ccncc3)n2n1` belongs 2.63%; to `CCn1ccnc1CN(C)C(=O)Cn1ccc2ccccc2c1=O`, 2.37%; to `COc1ccccc1CN1C(=O)O[C@@H]2CN(c3nccs3)C[C@@H]21`, 6.27%. To `Cc1ccc(C(=O)N2Cc3ccccc3C2)cc1N1CCNC1=O` belongs -13.9%.

For the compound `CC(C)n1ccnc1C1CCN(C(=O)c2cc[nH]n2)CC1`, the cytotoxicity at 10 µM was -3.28%. To `CCCN1CCCn2nc(CNS(=O)(=O)c3cccc(C#N)c3)cc2C1` belongs -2.96%; to `Cc1ccsc1[C@@H]1CCN(C(=O)CCC(=O)N2CCCCCC2)C[C@H]1O`, -1.72%. `Fc1ccccc1C1NCCc2cc3c(cc21)OCCO3` (stereo unspecified): the cytotoxicity at 10 µM was -10.2%.

For the compound `COCCOc1ccc(Cl)c(C(=O)N2CCN(CCO)CC2)n1`, the cytotoxicity at 10 µM is -4.33%. As for `Cc1noc(CN(C)C2CCCN(Cc3noc(C4CC4)n3)C2)n1` (stereo unspecified), the figure is -2.19%; as for `O=C(N1CCCC(n2cncn2)C1)C1(c2ccc(Cl)cc2)CCC1` (stereo unspecified), -2.11%. For the compound `O=C(Nc1ccc(OC2CCCC2)cc1)C1CCCN1c1nccs1` (stereo unspecified), the cytotoxicity at 10 µM is -10.2%. To `CN(C)c1cc(C(=O)N2CCCCC2)ccn1` belongs -4.63%; to `Cc1nc(C2CCCN2CC(=O)NCCOc2cccc(F)c2)no1` (stereo unspecified), -16.3%; to `O=C(Nc1ncn(CC(=O)N2CCCCCC2)n1)C1CCCC1`, -11.2%.

In the case of `COc1c(CNC(c2ccccc2F)c2nccn2C)c(C)nn1C` (stereo unspecified), the cytotoxicity at 10 µM was -13.9%.

`CCOc1ccccc1OC1CCN(C(=O)c2[nH]nc(C)c2Br)CC1`: the cytotoxicity at 10 µM is -8.75%. `CC(=O)c1cccc(OCC(=O)NS(=O)(=O)c2cccs2)c1`: the cytotoxicity at 10 µM is -10.5%. `Cc1cnn(CC2CCCCN2C(=O)Cc2ccc(C#N)cc2)c1` (stereo unspecified): the cytotoxicity at 10 µM was -7.09%. To `CN(C)c1ccc(C(=O)N2CCC(c3n[nH]c(C4CC4)n3)CC2)cc1` belongs -2.42%. As for `COc1ccccc1OCCNC(=O)N1CCC(n2cncn2)CC1`, the figure is 1.67%. On to `CCOc1cccc2c1OCC(C(=O)NS(=O)(=O)c1cncc(Br)c1)=C2`, for which the cytotoxicity at 10 µM was -0.713%. Take `COc1cn(-c2ccccc2)nc1C(=O)NCCCN1CCCC(C)C1` (stereo unspecified): the cytotoxicity at 10 µM is -11.1%. To `COc1ccccc1C(O)CNC(=O)Nc1ncccc1C` (stereo unspecified) belongs -8.65%. Take `CCc1nc(C2CCCN2C(=O)c2ccc3c(c2)nnn3CC)no1` (stereo unspecified): the cytotoxicity at 10 µM came to 4.5%. As for `O=C(NCc1nnc2n1CCCC2)N1CCc2ccccc2C1`, the cytotoxicity at 10 µM came out at 4.79%.

As to `CCN1CCN(C2CCN(Cc3nnc(C(C)(C)C)o3)CC2)C1=O`, the cytotoxicity at 10 µM was determined as 3.8%. On to `CC(OCC(F)(F)F)C(=O)NCc1ccc(-n2cncn2)nc1` (stereo unspecified), for which the cytotoxicity at 10 µM is -2.55%. To `CC(=O)N1CCC2(CC1)CN(C)C(=O)C[C@H]2C(F)(F)F` belongs -161%. For the compound `O=C(c1ccc(F)cc1)N1CCC2(CCN(Cc3ccccn3)C2=O)C1` (stereo unspecified), the cytotoxicity at 10 µM was -136%.
